Screening results deposited in PubChem BioAssay by several laboratories.
In the library only some 4% were active in any assay of this set; here they are far more common.
OX1R antag-1 – blocks the human orexin 1 receptor; CHO/OX1R cells, Fluo-8 calcium fluorescence, orexin A; inhibition, % at 5 µM; 330,000 compounds, 0.43% hits; AID 434989;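 active means inhibition above its plate's threshold, mean inhibition of all tested compounds on the plate plus 3 SD, cut at about 37% in these data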;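 further: 0% = orexin A challenge wells and 100% = SB-334867-A antagonist wells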
Target sequence (O43613 whole entry, looked up): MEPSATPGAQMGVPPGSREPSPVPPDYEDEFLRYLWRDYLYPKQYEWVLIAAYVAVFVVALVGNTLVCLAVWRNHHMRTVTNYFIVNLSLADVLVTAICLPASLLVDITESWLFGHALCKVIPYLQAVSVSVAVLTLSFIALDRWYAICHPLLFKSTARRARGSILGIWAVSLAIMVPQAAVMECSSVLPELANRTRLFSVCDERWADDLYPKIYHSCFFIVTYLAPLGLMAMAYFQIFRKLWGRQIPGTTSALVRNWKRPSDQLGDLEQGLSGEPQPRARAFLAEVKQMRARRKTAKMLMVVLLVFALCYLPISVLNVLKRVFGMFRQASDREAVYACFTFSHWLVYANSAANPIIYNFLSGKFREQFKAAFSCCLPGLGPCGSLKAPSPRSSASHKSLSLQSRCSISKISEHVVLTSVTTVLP
CHO parental Ca – signal in parental CHO cells, OX1R antagonist counter-screen; inhibition, % at 5.6 µM; 330,000 compounds, 0.63% hits; parental CHO-K1, ATP-induced calcium, Fluo-8 fluorescence;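 active means inhibition above that plate's mean sample inhibition plus 3 SD, cut at about 26% in these data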;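 further: 0% = ATP-challenged DMSO wells and 100% = DMSO wells without ATP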
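Measured by: calcium-sensitive Fluo-8 fluorescence / Test system: CHO parental line / Controls: ATP-challenged DMSO wells low, unchallenged DMSO wells high / Measure: % inhibition / Compound: single nominal dose of 5.6 µM per compound / Replicates: single well per compound, no replicates / Reagent: ATP as calcium-mobilizing challenge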
NTR1 agonist – NTR1 (human) agonism | AID 493036 | P30989 | activation, % at 20 µM | 330,000 compounds, 0.17% hits | NTR1-U2OS beta-arrestin-GFP spot imaging, agonist mode;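 active means activation at or above 40% of the spot to cytoplasm intensity ratio, with at least 20 cells analyzed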;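 further: 0% = DMSO without peptide and 100% = 100 nM NTR1 peptide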
TAAR1 antag – antagonists of human TAAR1; 360,000 compounds, 1.5% hits; inhibition, % at 3 µM; Q96RJ0; AID 624466; CHO RD-HGA16 TAAR1, Fluo-8 calcium fluorescence, antagonist;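 active means inhibition above a per-plate cutoff, the mean inhibition of test compounds on that plate plus 3 SD, cut at about 49% in these data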;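 further: 0% = DMSO plus EC80 beta-PEA response and 100% = DMSO alone without agonist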
Target sequence (Q96RJ0 whole entry, looked up): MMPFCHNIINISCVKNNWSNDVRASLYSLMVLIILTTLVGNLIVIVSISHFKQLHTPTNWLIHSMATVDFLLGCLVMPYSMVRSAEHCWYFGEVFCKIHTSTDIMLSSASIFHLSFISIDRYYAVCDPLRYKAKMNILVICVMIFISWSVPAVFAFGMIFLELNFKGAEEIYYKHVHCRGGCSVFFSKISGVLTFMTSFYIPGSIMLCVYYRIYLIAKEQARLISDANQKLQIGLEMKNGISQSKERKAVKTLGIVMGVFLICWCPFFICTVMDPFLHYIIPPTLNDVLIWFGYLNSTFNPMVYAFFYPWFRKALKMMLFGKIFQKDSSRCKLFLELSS
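System: RD-HGA16 CHO cells with stable hTAAR1 and Gα16 | Probe or stimulus: EC80 β-phenethylamine stimulus | Dosing: 3 µM, single point | Times: Dye loading 75 min at 37 °C, then 30 min room temperature | Measured by: Fluo-8 calcium-sensitive fluorescence | Read-out basis: % inhibition of agonist calcium response | Replicates: n of 1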
OX1R antag-2 – blocks the human orexin 1 receptor; O43613; OX1R-expressing cells, FRET antagonist read-out; inhibition, % at 6.6 µM; 330,000 compounds, 1.8% hits; in the data active means inhibition mostly above about 38%, no sharp cut-off; inactive means mostly below about 40%;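 further: 0% = agonist challenge alone and 100% = reference antagonist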
TAAR1 agonist – agonists of human TAAR1 | activation, % at 3 µM | CHO RD-HGA16 TAAR1, Fluo-8 calcium fluorescence; vehicle wells 0%, saturating PEA agonist 100% | 360,000 compounds, 0.99% hits;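 active means activation above the mean activation of all test compounds in the run plus 3 SD, cut at about 38% in these data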
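System: CHO-derived RD-HGA16 cells with stable Gα16 and human TAAR1. Times: 17-24 h plating, Fluo-8 75 min 37 °C, 30 min RT. Measured by: calcium-sensitive Fluo-8 signal, excitation 470-495, emission 515-575 nm. Read-out basis: % activation relative to PEA EC100 response. Control set: DMSO and PEA EC100. Repeats: no replicates (n 1).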
nonsel antag count – counter-screen for TAAR1 antagonists: nonselective antagonists; shares compounds with TAAR1 antag; counterscreen cell line, calcium fluorescence, antagonist mode; inhibition, % at 3 µM; 2,400 compounds, 77% hits; AID 651780; in the data active means inhibition above about 22%;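 further: CHO-Ga16 host cells stimulated with ATP at an EC80 level; 0% = agonist EC80 plus vehicle and 100% = vehicle without agonist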
TAAR1 antag conf – human TAAR1 antagonism, confirmed; inhibition, % at 3 µM; AID 651785; shares compounds with TAAR1 antag; 2,400 compounds, 40% hits; TAAR1-expressing cells, fluorescence antagonist read-out; in the data active means inhibition above about 49%;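 further: CHO-Ga16 host cells challenged with agonist PEA near its EC80; 0% = agonist at EC80 plus vehicle and 100% = vehicle with no agonist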
Ga16 nonsel ag – nonselective Ga16 agonism, counter-screen; shares compounds with TAAR1 antag; Ga16-expressing cells, calcium fluorescence, agonist counterscreen; activation, % at 3 µM; 2,400 compounds, 18% hits; AID 651953; in the data active means activation above about 12%;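 further: 0% = vehicle wells and 100% = saturating stimulus response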
TAAR1 ag count – counter-screen for human TAAR1 antagonists: TAAR1 agonists. shares compounds with TAAR1 antag. hTAAR1 cell line, fluorescence activation, agonist mode. 2,400 compounds, 2% hits. activation, % at 3 µM; in the data active means activation above about 37%;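 further: CHO cells stably expressing TAAR1 with calcium dye readout; 0% = DMSO vehicle and 100% = full agonist response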
* = called active by the depositor; / = no result given; ! = not confirmed by another sample.

SMILES | OX1R antag-1 | CHO parental Ca | NTR1 agonist | TAAR1 antag | OX1R antag-2 | TAAR1 agonist | nonsel antag count | TAAR1 antag conf | Ga16 nonsel ag | TAAR1 ag count
COc1ccc(CCNC(=O)c2ccc(Cl)c(S(=O)(=O)N(C)c3ccccc3)c2)cc1 | -2 | -2 | 8 | 57* | 3 | 12 | 33* | 44 | 9 | 3
CC(C)C[C@H](NC(=O)c1ccccc1)C(=O)N1CCC[C@H]1C(=O)NCc1ccccc1 | / | / | / | -25 | / | 8 | / | / | / | /
Cn1cc(C(=O)N/N=C/c2cccc(O)c2)ccc1=O | -17 | -11 | 0 | -6 | 2 | 9 | / | / | / | /
C[C@@H]1CC=C[C@@H]2[C@H]1C(=O)N(Cc1ccccc1)[C@H]2c1ccccc1Br | -5 | -29 | 6 | 70* | 19 | 4 | 21 | 39 | 6 | 11
Cc1cc(C)n(-c2ccc(C(=O)Nc3ccc(C)c(S(=O)(=O)N4CCOCC4)c3)cc2)n1 | -12 | -7 | 5 | 78* | 25 | 17 | 41* | 55* | 14* | 16
O=C(Nc1nc(-c2ccc(S(=O)(=O)N3CCOCC3)cc2)cs1)c1ccccc1 | 0 | -3 | 20 | 59*! | 16 | 13 | 28* | 50* | 11 | 6
CC(=O)Cc1nsc(Nc2ccccc2)n1 | -17 | 5 | 1 | -9 | 6 | 0 | / | / | / | /
CC[C@@H](C)[C@@H](C(=O)N1CCN(C(=O)OC(C)(C)C)CC1)n1cc(CCCN=C(NC(=O)OC(C)(C)C)NC(=O)OC(C)(C)C)nn1 | -25 | -22 | 2 | 4 | 34 | 0 | / | / | / | /
CC(C)(C)c1ccc(C#C[C@@H]2C=C[C@H](O)[C@@H](COC(=O)Nc3ccccc3)O2)cc1 | / | / | / | 51* | / | 14 | 26* | 29 | 4 | 14
O=C(OCC(=O)N1CCN(C(=O)c2ccco2)CC1)c1cc(-c2ccccc2)nc2ccccc12 | -23 | -37 | 3 | 57* | 33 | 8 | 26* | 36 | 6 | 0
O=C1[C@H]2[C@@H](/C=C/c3ccccc3)N3C(=O)CN(Cc4ccccn4)C(=O)[C@@]3(Cc3ccccc3)[C@H]2C(=O)N1c1ccccc1 | -32 | -18 | 0 | 70* | 16 | 23 | 28* | 48 | 10 | 8
CCc1ccc(CNC(=O)c2ccc3c(c2)NC(=O)C(N2CCOCC2)S3)cc1 (stereo unspecified) | -18 | -12 | 0 | -12 | 5 | 3 | / | / | / | /
Nc1[nH]c(C(=O)c2ccccc2)c(-c2cccc3ccccc23)c1C(=O)c1ccc(Br)cc1 | / | / | / | -50 | / | 3 | / | / | / | /
CCNC(=O)N1CCN(c2ccc(N3CCN(C(=O)NCC)[C@H](C)C3)c(C)c2)[C@@H](C)C1 | / | / | / | 0 | / | 0 | / | / | / | /
COc1ccc(CCNC(=O)C(=O)NCC2CCCN2S(=O)(=O)c2cc(C)ccc2C)cc1 (stereo unspecified) | -30 | -25 | 4 | 73* | 12 | 17 | 28* | 53* | 11 | 13
Cc1ccc(C)c(OCCC(=O)NNC(=O)c2ccccc2F)c1 | 0 | -4 | 2 | -18 | 13 | 2 | / | / | / | /
CC(=Nc1ccc(O)cc1)c1sc2ccccc2c1O | 3 | 5 | 2 | 19 | 27 | 16 | / | / | / | /
CCN=C1SC(CC(=O)Nc2ccc(C(F)(F)F)cc2)C(=O)N1CC (stereo unspecified) | -5 | 8 | 2 | 77* | 15 | 24 | 38* | 65* | 13* | 14
O=C1NC(=Nc2ccccc2)S/C1=C\c1cccn1-c1ccccc1 | 17 | -2 | 8 | 73* | 60* | 4 | 32* | 43 | 3 | 2
c1ccc(CCc2cn(C[C@H]3CC[C@@H]([C@@H]4CC[C@H](Cn5cc(CCc6ccccc6)nn5)O4)O3)nn2)cc1 | -22 | -6 | -4 | 57* | 17 | 26 | 32* | 57* | 13* | 13
Oc1ccc(-c2csc(-c3c[nH]c4ccccc34)n2)c(O)c1 | 12 | -1 | 17 | 10 | 26 | 3 | / | / | / | /
O=C(Cc1ccc(Cl)cc1)Nc1cccc(-c2nnc(-c3ccco3)o2)c1 | -18 | -3 | 9 | 62* | 16 | 18 | 27* | 40 | 11 | 11
CCOC(=O)Cn1c(=O)c2c(nc3n2CC(C)CN3Cc2ccccc2)n(C)c1=O (stereo unspecified) | -17 | -8 | 0 | -8 | 16 | 1 | / | / | / | /
CCOC1=C2[C@@H](CN(S(=O)(=O)c3ccc(C)cc3)[C@H]2c2ccccc2Cl)[C@H]2C(=O)N(C(C)(C)C)C(=O)[C@H]2C1 | / | / | / | 5 | / | -2 | / | / | / | /
CCn1nc(C(=O)N2CCc3ccccc3C2)c2ccccc2c1=O | -39 | -10 | 0 | -15 | 36 | 4 | / | / | / | /
SMILES | OX1R antag-1 | CHO parental Ca | NTR1 agonist | TAAR1 antag | OX1R antag-2 | TAAR1 agonist | nonsel antag count | TAAR1 antag conf | Ga16 nonsel ag | TAAR1 ag count
COc1ccc(OC2C(=O)N(CCc3ccc(OC)c(OC)c3)C2c2ccc3c(c2)OCO3)cc1 (stereo unspecified) | -19 | -4 | -1 | 57* | 20 | 6 | 22* | 24 | 5 | 1
COc1ccc(/C=N/NC(=O)c2ccc(COc3cccc4cccnc34)cc2)cc1O | -27 | -16 | 1 | 63* | 23 | 8 | 26* | 44 | 10 | 12
Cc1ccc(-c2cc(NC(=O)Cc3c[nH]c4ccccc34)ccc2N(C)c2cccnc2)cc1 | / | / | / | 5 | / | 1 | / | / | / | /
CC(=O)Nc1cc(-c2ccc(CO)cc2)cn2c(-c3cccc(C(F)(F)F)c3)cnc12 | / | / | / | 70* | / | 13 | 36* | 51* | 10 | 15
COc1cccc(CNC(=S)Nc2cc(OC)ccc2OC)c1 | -16 | -10 | 0 | -1 | 34 | 0 | / | / | / | /
CC(C)[C@H](NC(=O)c1ccco1)C(=O)N(C)Cc1ccc(C(F)(F)F)cc1 | -26 | -29 | 0 | 2 | 22 | -1 | / | / | / | /
Nc1c(C(=O)OCC2CCCO2)c2nc3ccccc3nc2n1-c1ccc2c(c1)OCCO2 (stereo unspecified) | -4 | -19 | 1 | 52* | 27 | 8 | 30* | 39 | 7 | 8
COc1ccc2cc(-c3cc(C(=O)OCC(=O)NC4CCS(=O)(=O)C4)c4ccccc4n3)ccc2c1 (stereo unspecified) | 26 | -1 | / | 59* | 52 | 16 | 41* | 51* | 12* | 9
CSc1ccccc1NC(=O)Nc1cccc2ccccc12 | / | / | 0 | 2 | / | 1 | / | / | / | /
CCOc1ccc(-c2nc(CSCC(=O)N3CCN(C(=O)c4ccco4)CC3)c(C)o2)cc1 | -30 | -18 | -2 | -13 | 6 | 0 | / | / | / | /
CCCCNC(=O)c1ccc(N2CCOCC2)c(NS(=O)(=O)c2ccc(OC)cc2)c1 | -21 | -10 | 0 | -2 | 10 | 3 | / | / | / | /
COc1ccc(Nc2ncc(C(=O)N3CCN(Cc4ccccc4)CC3)c3ccccc23)cc1 | -25 | -9 | 10 | 67* | 5 | 18 | 33* | 51* | 14* | 13
